What was measured:
[1] = test system: L6; experiment: Cytotoxicity against rat L6 cells after 70 hrs by alamar blue assay; format: cell-based; settings: L6, 70 h
Procedure, shortened: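 L6 rat myoblasts, 4000 per well, in RPMI 1640 with 2 mM L-glutamine, HEPES, NaHCO₃ and 10% FBS. Exposed to serial dilutions (DMSO ≤1%) for 70 h at 37 °C in humidified 5% CO₂. Resazurin then added for 2-3 h; fluorescence read at ex 536/em 588 nm. IC50 from sigmoidal curves; two independent runs in duplicate.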

[2] = test system: Trypanosoma brucei rhodesiense; experiment: Antiprotozoal activity against Trypanosoma brucei rhodesiense STIB900 trypomastigotes after 70 hrs by alamar blue assay; format: functional, organism-based
Procedure, shortened: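 Bloodstream forms, 2000 per well, in MEM with Earle's salts plus 0.2 mM 2-mercaptoethanol, 1 mM pyruvate, 0.5 mM hypoxanthine and 15% heat-inactivated horse serum. Exposed to serial dilutions (DMSO ≤1%) for 70 h at 37 °C in 5% CO₂. Resazurin then added for a further 2-6 h. IC50 from sigmoidal curves; two independent runs in duplicate.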

[3] = Selectivity index, ratio of IC50 for rat L6 cells to IC50 for Trypanosoma brucei rhodesiense STIB900 trypomastigotes; format: toxicity, cell-based; settings: read-out: Ratio IC50
Procedure, shortened: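 Ratio of L6 IC50 to STIB900 IC50. L6 cells: 4000/well in RPMI 1640 with 10% FBS, 70 h at 37 °C. Bloodstream forms: 2000/well in supplemented MEM with 15% horse serum, 70 h at 37 °C. Both read by Alamar blue fluorescence; IC50s from sigmoidal curves, two independent runs in duplicate.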

[4] = test system: Plasmodium falciparum; experiment: Antiprotozoal activity after 48 hrs against chloroquine-resistant Plasmodium falciparum K1 infected erythrocytes by [3H]hypoxanthine uptake; format: functional, organism-based
Procedure, shortened: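 Erythrocytic stages in infected human red cells (hematocrit 1.25%, parasitemia 0.3%) in supplemented RPMI 1640 with Albumax II. Serial dilutions incubated at 37 °C in 93% N2/4% CO2/3% O2. [3H]-hypoxanthine (0.5 µCi/well) added at 48 h, then 24 h more. Incorporation counted by scintillation. IC50 from sigmoidal curves; two independent runs in duplicate.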

[5] = Selectivity index, ratio of IC50 for rat L6 cells to IC50 for chloroquine-resistant Plasmodium falciparum K1; format: toxicity, cell-based; settings: read-out: Ratio IC50
Procedure, shortened: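 Ratio of L6 IC50 to K1 IC50. L6 cells: Alamar blue assay after 70 h, 37 °C. K1: [3H]-hypoxanthine incorporation in infected red cells over 48 + 24 h at 37 °C under low O2. IC50s from sigmoidal curves, two independent runs in duplicate.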

[6] = test system: Leishmania donovani; experiment: Antiprotozoal activity against Leishmania donovani MHOM/SD/62/1S-CL2D axenic amastigotes after 72 hrs; format: functional, organism-based
Procedure, shortened: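 L. donovani axenic amastigotes, adapted from promastigotes and grown in amastigote medium at 37 °C. 6 × 10⁴ parasites per well with 2-fold compound dilutions (DMSO ≤1%), incubated 72 h at 37 °C in humidified 5% CO₂. Growth read by tetrazolium (CellTiter) absorbance at 490 nm. IC50 from a four-parameter dose-response fit. Average of duplicate determinations.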

[7] = Selectivity index, ratio of IC50 for rat L6 cells to IC50 for Leishmania donovani MHOM/SD/62/1S-CL2D axenic amastigotes; format: toxicity, cell-based; settings: read-out: Ratio IC50
Procedure, shortened: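 Amastigotes: 6 × 10⁴ parasites/well with 2-fold dilutions, 72 h at 37 °C in 5% CO2. Growth read by tetrazolium CellTiter absorbance at 490 nm; IC50 from a four-parameter dose-response fit.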

Structure (SMILES) | IC50 [1] [µM] | IC50 [2] [µM] | selectivity ratio [3] | IC50 [4] [µM] | selectivity ratio [5] | IC50 [6] [µM] | selectivity ratio [7]
CC(C)NC(=N)c1cccc(OCCCOc2cccc(C(=N)NC(C)C)c2)c1 | > 183 | 0.543 | > 337 | 0.018 | > 10200 | 16.2 | > 11
c1cc(OCCCCOc2cccc(C3=NCCN3)c2)cc(C2=NCCN2)c1 | > 185 | 1.94 | > 95 | 0.107 | > 1730 | 39.5 | > 5
CN1CCN=C1c1ccc(OCCCCCOc2ccc(C3=NCCN3C)cc2)cc1 | > 176 | > 19.6 | – | 1.65 | > 107 | > 100 | 2
Oc1cc(OCCCCCOc2ccc(C3=NCCN3)c(O)c2)ccc1C1=NCCN1 | > 169 | 3.7 | > 46 | 0.098 | > 1720 | > 100 | 2
N=C(N)c1ccc(OCCCCCOc2ccc(/C(N)=N\O)cc2)cc1 | 11.6 | 0.289 | 40 | 0.234 | 50 | 55.6 | < 1
C[C@@H]1CC[C@H]2[C@@H](C)C(=O)O[C@@H]3O[C@@]4(C)CC[C@@H]1[C@]32OO4 [ARTEMISININ] | – | – | – | – | 75000 | – | –
CCOC(=O)c1cc(C2=NCCN2)ccc1OCCCCCOc1ccc(C2=NCCN2)cc1C(=O)OCC | > 138 | > 15.3 | – | 0.027 | > 5110 | 13.6 | > 10
c1cc(OCCCCCOc2cccc(C3=NCCN3)c2)cc(C2=NCCN2)c1 | 100 | 1.49 | 67 | 0.024 | 4170 | 22.4 | 4
c1cc(-c2nnn[nH]2)ccc1OCCCCCOc1ccc(-c2nnn[nH]2)cc1 | > 229 | > 229 | – | 8.31 | > 28 | > 100 | 2
CC(C)NC(=N)c1ccc(OCCCCCOc2ccc(C(=N)NC(C)C)cc2C(=O)O)c(C(=O)O)c1 | > 144 | > 16 | – | > 1.6 | – | > 200 | –
CC(C)NC(=N)c1cccc(OCCCCCOc2cccc(C(=N)NC(C)C)c2)c1 | > 175 | 0.416 | > 421 | 0.004 | > 43800 | 15.4 | > 11
c1cc(OCCCOc2cccc(C3=NCCN3)c2)cc(C2=NCCN2)c1 | 43.5 | 4.3 | 10 | 5.39 | 8 | 30.8 | 1
Nc1cc(C2=NCCN2)ccc1OCCCOc1ccc(C2=NCCN2)cc1N | > 167 | 0.813 | > 205 | 0.07 | > 2390 | – | –
c1cc(OCCCCCCOc2cccc(C3=NCCN3)c2)cc(C2=NCCN2)c1 | 99 | 0.875 | 113 | 0.02 | 4950 | 21.9 | 5
O=C(O)c1cc(C2=NCCN2)ccc1OCCCCCOc1ccc(C2=NCCN2)cc1C(=O)O | > 151 | > 16.8 | – | > 1.68 | – | > 200 | –
